Reference: article PMC9306949 (Clinical Pharmacology in Drug Development, 2022)
“Also recorded” adds a separate entry of the source. Like-named read-outs stand apart in the source and are kept apart here. Marks after values point to notes of the source that are not given here.

Key:
[1] = format: in vivo, human; details: for exposure in UGT1A1*28 heterozygous poor metabolizers (6/7 TA repeats) vs WT (6/6 TA repeats): Treatment A, n = 16 vs n = 12; for C24: mean (%CV)
[2] = Urine excretion of navtemadlin and M1; format: in vivo, human
[3] = test system: MIC‐1; assay: Serum MIC-1 pharmacodynamics; format: in vivo, human; details: for P, baseline predose MIC‐1 concentration / MIC‐1 %CFBC24 (percent change from predose concentration at 24 hours) / MIC‐1 %CFBCmax (percent change from predose concentration at Cmax) / MIC‐1 AUC0‐24 / MIC‐1 AUC0‐inf / MIC‐1 AUC0‐t / MIC‐1 C24 / MIC‐1 FoldC24 (C24/P): serum, mean (%CV)
[4] = Safety: treatment-emergent adverse events; format: in vivo, human
[5] = test system: T, B, and natural killer lymphocytes in peripheral blood; assay: Immunophenotyping of whole blood; format: in vivo, human; details: periods 1 and 4; absolute counts and percentages
Summary of the method: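 Healthy adults took single 60-mg oral doses of the test compound. Whole blood (K2EDTA) was drawn at screening, predose on day 1 of periods 1 and 4, and on day 5 (96 h postdose). A validated GLP flow cytometry method gave absolute counts and percentages of peripheral T, B and NK lymphocytes.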

[6] = cited from earlier work
[7] = monoprotic carboxylic acid; cited from earlier work
[8] = cited from earlier work; remark: listed apart in the source
[9] = test system: MIC‐1; details: patients with solid tumors/MM and AML; cited from earlier work
[10] = physiologically based PK modeling; cited from earlier work
[11] = cynomolgus macaques; cited from earlier work
[12] = cited from earlier work; remark: listed apart in the source
[13] = period 1 (old tablet fasted), 0-48 h urine
[14] = Treatment A: 60 mg new tablet fasted
[15] = Treatment B: 60 mg new tablet fed
[16] = Treatment C: 60 mg old tablet fasted
[17] = single 60-mg doses, healthy subjects

Structure (SMILES): CC(C)[C@@H](CS(=O)(=O)C(C)C)N1C(=O)[C@@](C)(CC(=O)O)C[C@H](c2cccc(Cl)c2)[C@H]1c1ccc(Cl)cc1 [Navtemadlin]
- delay of tmax after a meal ([1]; B vs A: new tablet fed vs fasted): 1 h
- exposure in UGT1A1*28 heterozygous poor metabolizers (6/7 TA repeats) vs WT (6/6 TA repeats) [1]: slightly lower
- exposure in UGT1A1*28 heterozygous poor metabolizers (6/7 TA repeats) vs WT (6/6 TA repeats) ([1]; listed as navtemadlin): generally comparable
- time of second peak after dosing (enterohepatic recirculation) ([1]; all 3 treatments): around 10 hours
- tmax ([1]; human, plasma, oral, 60 mg): 2.01 h
- PK in H. pylori–positive vs H. pylori–negative subjects ([1]; n = 12 positive vs n = 18 negative): not markedly different; also recorded: not markedly affected
- decrease in extent of exposure (AUC0‐24, AUC0‐t, AUC0‐inf) with a high‐fat meal ([1]; new tablet fed vs fasted): 12% to 18%
- intersubject variability, AUC0‐24 %CV ([1]; new tablet, fasted): 55%
- intersubject variability, Cmax %CV ([1]; new tablet, fasted): 66%
- difference in median tmax between fed and fasted conditions, significance ([1]; new tablet, Wilcoxon signed-rank, alpha level of 0.1): statistically significant
- C24 ([1]; plasma, Treatment A: 60-mg new tablet, fasted): 37.4 (83.9); 60 ng/mL
- C24 ([1]; plasma, Treatment B: 60-mg new tablet, fed (high-fat meal)): 29.3 (83.3); 30 ng/mL
- C24 ([1]; plasma, Treatment C: 60-mg old tablet, fasted): 29.3 (83.6); 30 ng/mL
- intrasubject variability of PK parameters ([1]; reference formulation: new tablet, fasted): < 30%
- tmax, difference of medians (90%CI) ([1]; test-reference: B (new tablet fed) minus A (new tablet fasted)): 0.5 (0.004‐0.9) ^e , ^f h
- tmax, difference of medians (90%CI) ([1]; test-reference: C (old tablet fasted) minus A (new tablet fasted)): 0.1 (–0.3 to 0.6) ^e , ^f h
- mean amount excreted in urine [2, 13]: 12.1 µg
- mean fraction of dose excreted in urine [2, 13]: 0.02%
- urine excretion ([2]; single 60-mg dose, healthy subjects): negligible
- pharmacodynamic half‐life of MIC‐1 serum elevations ([3]; 60‐mg dose, healthy subjects): > 20 h
- correlation navtemadlin AUC0‐t vs MIC‐1 AUC0‐t, intercept ([3]; Treatment A, AUC in nM • h): 1.97
- correlation navtemadlin AUC0‐t vs MIC‐1 AUC0‐t, slope ([3]; Treatment A, AUC in nM • h): 0.0006
- P, baseline predose MIC‐1 concentration ([3]; Treatment A: 60 mg new tablet fasted (periods 2-4)): 170 (119.8); 60 pg/mL
- MIC‐1 %CFBC24 (percent change from predose concentration at 24 hours) [3, 14]: 2297 (101); 60%
- MIC‐1 %CFBCmax (percent change from predose concentration at Cmax) [3, 14]: 3759 (103.5); 60%
- MIC‐1 AUC0‐24 [3, 14]: 32743 (49.4); 60 pg • h/mL
- MIC‐1 AUC0‐inf [3, 14]: 96215 (51.9); 31 pg • h/mL
- MIC‐1 AUC0‐t [3, 14]: 89409 (48.7); 60 pg • h/mL
- MIC‐1 C24 [3, 14]: 1318 (50.5); 60 pg/mL
- MIC‐1 FoldC24 (C24/P) [3, 14]: 24.0 (96.8); 60
- P, baseline predose MIC‐1 concentration ([3]; Treatment B: 60 mg new tablet fed (periods 2-4)): 214 (133.2); 30 pg/mL
- MIC‐1 %CFBC24 (percent change from predose concentration at 24 hours) [3, 15]: 1778 (115.5); 30%
- MIC‐1 %CFBCmax (percent change from predose concentration at Cmax) [3, 15]: 2684 (115.7); 30%
- MIC‐1 AUC0‐24 [3, 15]: 29820 (52.7); 30 pg • h/mL
- MIC‐1 AUC0‐inf [3, 15]: 67607 (35.1); 16 pg • h/mL
- MIC‐1 AUC0‐t [3, 15]: 81332 (54.2); 30 pg • h/mL
- MIC‐1 C24 [3, 15]: 1209 (47.7); 30 pg/mL
- MIC‐1 FoldC24 (C24/P) [3, 15]: 18.8 (109.4); 30
- P, baseline predose MIC‐1 concentration ([3]; Treatment C: 60 mg old tablet fasted (period 1)): 505 (41); 30 pg/mL
- MIC‐1 %CFBC24 (percent change from predose concentration at 24 hours) [3, 16]: 139 (61.8); 30%
- MIC‐1 %CFBCmax (percent change from predose concentration at Cmax) [3, 16]: 393 (62.5); 30%
- MIC‐1 AUC0‐24 [3, 16]: 34365 (53.4); 30 pg • h/mL
- MIC‐1 AUC0‐inf [3, 16]: 110915 (30.5); 4 pg • h/mL
- MIC‐1 AUC0‐t [3, 16]: 91175 (38.5); 30 pg • h/mL
- MIC‐1 C24 [3, 16]: 1144 (38.4); 30 pg/mL
- MIC‐1 FoldC24 (C24/P) [3, 16]: 2.39 (36); 30
- All TEAEs: Number of Subjects with TEAE ([4]; Treatment A (Combined): new tablet fasted): 5
- All TEAEs: Number of Subjects with TEAE ([4]; Treatment B: new tablet fed): 2
- All TEAEs: Number of Subjects with TEAE ([4]; Treatment C: old tablet fasted (period 1)): Nine
- incidence of constipation (TEAE) ([4]; occurred only with treatment C (old tablet, fasted)): 13%
- incidence of headache (TEAE) ([4]; occurred with all treatments A, B, and C): 10%
- TEAE related to navtemadlin ([4]; reported once, treatment B (new tablet fed)): Headache
- discontinuations due to adverse events [4, 17]: without any discontinuations; also recorded: no subject discontinued due to an AE
- serious adverse events or deaths [4, 17]: No serious adverse events or deaths occurred; also recorded: No deaths or serious AEs occurred
- severity of adverse events [4, 17]: mild
- lymphocyte subsets and monocytes, postdose (96 hours) vs predose [5]: did not differ
- protein‐bound [6]: 97.5%
- pKa [7]: 4.35
- dose dependence of exposure ([8]; dose range of 15 mg to 480 mg): linear
- apparent oral central volume of distribution ([8]; patients with solid tumors): 62.9 L
- effect on serum PD marker MIC‐1 [9]: dose‐ and plasma concentration–dependent increases
- fraction absorbed [10]: ~100%
- urinary excretion route [11]: minor excretion route
- solubility, pH dependence [12]: increases with increasing pH
